Results: ChEMBL document CHEMBL4177755, “Combating Drug-Resistant Fungi with Novel Imperfectly Amphipathic Palindromic Peptides” (J Med Chem, 2018)

Legend:
Candida albicans [1] = experiment: Antifungal activity against Candida albicans cgmcc 2.2086 after 48 hrs by broth microdilution method; type: functional; details: cgmcc 2.2086, 48 h
Procedure, shortened: (§1)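 Modified CLSI M27-A2 broth microdilution. Yeast at (0.5−1) × 10^3 CFU/mL in MOPS-buffered RPMI 1640 was mixed 1:1 with peptide serially diluted in 0.2% BSA and incubated 48 h at 28 °C. Absorbance was read at 492 nm; MIC is the lowest concentration inhibiting 95% of growth. Triplicate, three biological replicates.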

Staphylococcus aureus [2] = experiment: Bactericidal activity against Staphylococcus aureus ATCC 25923; type: functional; details: read-out: MBC99.9
Procedure, shortened: (§2)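 Wells from the 24 h, 37 °C MHB microdilution plates (bacteria at a final (0.5−1) × 10^5 CFU/mL; peptide diluted in 0.2% BSA) were plated on agar and incubated overnight. MBC is the lowest concentration killing >99.9% of cells. Each test was reproduced at least 3 times.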

Candida albicans [3] = experiment: Antifungal activity against Candida albicans cgmcc 2.2086 in presence of CaCl2 by broth dilution method; type: functional
Candida albicans [4] = experiment: Antifungal activity against Candida albicans cgmcc 2.2086 in presence of NH4Cl by broth dilution method; type: functional
Candida albicans [5] = experiment: Fungicidal activity against Candida albicans SP3931 after 96 hrs; type: functional; details: SP3931, 96 h, read-out: MFC99.9
Procedure, shortened: (§3)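 After the 48 h, 28 °C broth microdilution in MOPS-buffered RPMI 1640 (inoculum (0.5−1) × 10^3 CFU/mL), 50 μL from each well was plated on YM agar for a further 48 h at 28 °C. MFC is the lowest concentration killing at least 99.9% of cells. Triplicate, three biological replicates.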

Candida albicans [6] = experiment: Fungicidal activity against fluconazole-resistant Candida albicans 56452 after 96 hrs; type: functional; details: Candida albicans, 56452, 96 h; read-out: MFC99.9; procedure, shortened: as §3
Candida albicans [7] = experiment: Antifungal activity against Candida albicans isolated from alveolar fluid after 48 hrs by broth microdilution method; type: functional; procedure, shortened: as §1
Candida albicans [8] = experiment: Fungicidal activity against Candida albicans cgmcc 2.2086 after 96 hrs; type: functional; details: cgmcc 2.2086, 96 h, read-out: MFC99.9; procedure, shortened: as §3
Escherichia coli [9] = experiment: Antibacterial activity against Escherichia coli ATCC 25922 after 18 hrs in presence of NaCl by broth dilution method; type: functional; details: ATCC 25922, 18 h
Candida albicans [10] = experiment: Antifungal activity against Candida albicans SP3903 after 48 hrs by broth microdilution method; type: functional; details: SP3903, 48 h; procedure, shortened: as §1
Candida albicans [11] = experiment: Fungicidal activity against Candida albicans isolated from alveolar fluid after 96 hrs; type: functional; details: read-out: MFC99.9; procedure, shortened: as §3
Escherichia coli [12] = experiment: Antibacterial activity against Escherichia coli ATCC 25922 after 18 hrs in presence of FeCl3 by broth dilution method; type: functional; details: ATCC 25922, 18 h
Staphylococcus aureus [13] = experiment: Antibacterial activity against Staphylococcus aureus ATCC 29213 after 24 hrs; type: functional; details: ATCC 29213, 24 h
Procedure, shortened: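 Modified NCCLS broth microdilution. Mid-log bacteria at (0.5−1) × 10^5 CFU/mL in MHB were mixed 1:1 with peptide serially diluted in 0.2% BSA and incubated 24 h at 37 °C. Absorbance was read at 492 nm; MIC is the lowest concentration inhibiting 95% of growth. At least 3 repeats.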

Candida albicans [14] = experiment: Antifungal activity against Candida albicans SP3902 after 48 hrs by broth microdilution method; type: functional; details: SP3902, 48 h; procedure, shortened: as §1
[15] = Cytotoxicity against mouse RAW264.7 cells assessed as cell viability at 2 to 64 uM after 24 hrs by MTT assay relative to control; type: cell-based; details: read-out: Activity
Procedure, shortened: (§4)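 MTT viability assay. RAW264.7 or HEK293T cells at (1.0−2.0) × 10^5 per well were exposed to a peptide concentration series for 24 h at 37 °C in 5% CO2. MTT was then added at 0.5 mg/mL final for 4 h; formazan was dissolved in DMSO and read at 570 nm. Results average three independent trials.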

[16] = Antibacterial activity against Salmonella pullorum ATCC 7913 after 24 hrs; type: functional, Salmonella enterica subsp. enterica serovar Pullorum; details: Salmonella enterica, ATCC 7913, 24 h
Procedure, shortened: (§5)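 Broth microdilution. Mid-log bacteria in MHB at a final (0.5−1) × 10^5 CFU/mL were mixed with equal volumes of peptide serially diluted in 0.2% BSA. Plates were incubated 24 h at 37 °C and read at A492. MIC is the lowest concentration inhibiting 95% of growth. Each test was repeated at least 3 times.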

Candida albicans [17] = experiment: Antifungal activity against fluconazole-resistant Candida albicans 56214 after 48 hrs by broth microdilution method; type: functional; details: Candida albicans, 56214, 48 h; procedure, shortened: as §1
Candida albicans [18] = experiment: Antifungal activity against Candida albicans cgmcc 2.2086 in presence of KCl by broth dilution method; type: functional
[19] = Cytotoxicity against HEK293T cells assessed as cell viability at 2 to 64 uM after 24 hrs by MTT assay relative to control; type: cell-based, HEK-293T; details: human, read-out: Activity; procedure, shortened: as §4
Escherichia coli [20] = experiment: Antibacterial activity against Escherichia coli ATCC 25922 after 18 hrs in presence of MgCl2 by broth dilution method; type: functional; details: ATCC 25922, 18 h
Erythrocyte = experiment: Hemolytic activity in human RBC after 1 hr; type: ADME, cell-based
Procedure, shortened: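 Fresh human erythrocytes, diluted 10-fold in PBS pH 7.4, were mixed with equal volumes of peptide and held 1 h at 37 °C. After centrifugation at 1000g, supernatant hemoglobin was read at 576 nm. PBS set 0% and 0.1% Triton X-100 set 100% lysis. MHC is the concentration causing 10% hemolysis. At least three experiments were run, each in technical triplicate.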

Escherichia coli [21] = experiment: Antibacterial activity against Escherichia coli ATCC 25922 after 18 hrs in presence of NH4Cl by broth dilution method; type: functional; details: ATCC 25922, 18 h
[22] = Bactericidal activity against Salmonella pullorum ATCC 7913; type: functional, Salmonella enterica subsp. enterica serovar Pullorum; details: Salmonella enterica, read-out: MBC99.9; procedure, shortened: as §2
Candida albicans [23] = experiment: Antifungal activity against Candida albicans cgmcc 2.2086 in presence of MgCl2 by broth dilution method; type: functional
Pichia kudriavzevii = experiment: Antifungal activity against Candida krusei cgmcc 2.1857 after 48 hrs by broth microdilution method; type: functional; details: cgmcc 2.1857, 48 h
Procedure, shortened: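 Modified CLSI M27-A2 broth microdilution. Yeast were suspended in MOPS-buffered RPMI 1640 at a final (0.5−1) × 10^3 CFU/mL and mixed 1:1 with peptide serially diluted in 0.2% BSA. Plates were incubated 48 h at 28 °C and read at A492. MIC is the lowest concentration giving 95% inhibition. Run in triplicate with three biological replicates.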

Escherichia coli [24] = experiment: Antibacterial activity against Escherichia coli 1005 after 24 hrs; type: functional; details: Escherichia coli, 1005, 24 h; procedure, shortened: as §5
Candida albicans [25] = experiment: Fungicidal activity against Candida albicans SP3903 after 96 hrs; type: functional; details: SP3903, 96 h, read-out: MFC99.9; procedure, shortened: as §3
Candida albicans [26] = experiment: Antifungal activity against Candida albicans cgmcc 2.2086 in presence of NaCl by broth dilution method; type: functional

| Substance | MIC95 (Candida albicans [1]) [µM] | MBC (Staphylococcus aureus [2]) [µM] | MIC (Candida albicans [3]) [µM] | MIC (Candida albicans [4]) [µM] | MFC (Candida albicans [5]) [µM] | MFC (Candida albicans [6]) [µM] | MIC95 (Candida albicans [7]) [µM] | MFC (Candida albicans [8]) [µM] | MIC (Escherichia coli [9]) [µM] | MIC95 (Candida albicans [10]) [µM] | MFC (Candida albicans [11]) [µM] | MIC (Escherichia coli [12]) [µM] | MIC95 (Staphylococcus aureus [13]) [µM] | MIC95 (Candida albicans [14]) [µM] | viability at 24 h, up to 64 µM [15] [%] | MIC95 [16] [µM] | MIC95 (Candida albicans [17]) [µM] | MIC (Candida albicans [18]) [µM] | viability at 24 h, up to 64 µM [19] [%] | MIC (Escherichia coli [20]) [µM] | also measured |
| --- | --- | --- | --- | --- | --- | --- | --- | --- | --- | --- | --- | --- | --- | --- | --- | --- | --- | --- | --- | --- | --- |
| H-FFRRFRRFF-NH2 | 16 | 8 | 32 | 8 | 32 | 16 | 16 | 32 | 8 | 16 | 32 | 8 | 8 | 32 | 70 to 80 | 32 | 16 | 16 | 70 to 80 | 8 | HC10 (Erythrocyte): > 128 µM; MIC (Escherichia coli [21]): 8 µM; MBC [22]: 64 µM; MIC (Candida albicans [23]): 16 µM; MIC95 (Pichia kudriavzevii): 4 µM; MIC95 (Escherichia coli [24]): 8 µM; MFC (Candida albicans [25]): 16 µM; MIC (Candida albicans [26]): 16 µM |
| H-IIRRIRRII-NH2 | 64 | > 64 | 64 | 64 | > 64 | 64 | 64 | 64 | 32 | > 64 | > 64 | 64 | 64 | > 64 | 70 to 80 | 32 | 64 | 64 | 70 to 80 | 32 | HC10 (Erythrocyte): > 128 µM; MIC (Escherichia coli [21]): 32 µM; MBC [22]: > 64 µM; MIC (Candida albicans [23]): 64 µM; MIC95 (Pichia kudriavzevii): 16 µM; MIC95 (Escherichia coli [24]): 16 µM; MFC (Candida albicans [25]): > 64 µM; MIC (Candida albicans [26]): 64 µM |
| H-LLRRLRRLL-NH2 | 32 | 32 | 64 | 32 | 32 | 32 | 64 | 64 | 16 | 16 | > 64 | 16 | 64 | > 64 | 70 to 80 | 32 | 32 | 64 | 70 to 80 | 16 | HC10 (Erythrocyte): > 128 µM; MIC (Escherichia coli [21]): 16 µM; MBC [22]: 64 µM; MIC (Candida albicans [23]): 64 µM; MIC95 (Pichia kudriavzevii): 8 µM; MIC95 (Escherichia coli [24]): 16 µM; MFC (Candida albicans [25]): 16 µM; MIC (Candida albicans [26]): 64 µM |
| H-RFFRRFRRFFR-NH2 | 8 | 8 | 64 | 4 | 16 | 8 | 8 | 16 | 8 | 4 | 16 | 8 | 8 | 8 | 70 to 80 | 4 | 8 | 16 | 70 to 80 | 2 | HC10 (Erythrocyte): > 128 µM; MIC (Escherichia coli [21]): 4 µM; MBC [22]: 8 µM; MIC (Candida albicans [23]): 8 µM; MIC95 (Pichia kudriavzevii): 2 µM; MIC95 (Escherichia coli [24]): 8 µM; MFC (Candida albicans [25]): 4 µM; MIC (Candida albicans [26]): 32 µM |
